Activity calls are given as the source filed them. No cut-off for these calls is given here.
Key:
[1] = molecular target: T1, Probable G-protein coupled receptor 142 (Homo sapiens, UniProt Q7Z601); experiment: Agonist activity at human GPR142 receptor expressed in HEK293 cells assessed as accumulation of inositol phosphate incubated for 1 hr followed by IP1-d2 addition by HTRF assay; type: functional, cell-based
T1 sequence (Q7Z601 whole entry): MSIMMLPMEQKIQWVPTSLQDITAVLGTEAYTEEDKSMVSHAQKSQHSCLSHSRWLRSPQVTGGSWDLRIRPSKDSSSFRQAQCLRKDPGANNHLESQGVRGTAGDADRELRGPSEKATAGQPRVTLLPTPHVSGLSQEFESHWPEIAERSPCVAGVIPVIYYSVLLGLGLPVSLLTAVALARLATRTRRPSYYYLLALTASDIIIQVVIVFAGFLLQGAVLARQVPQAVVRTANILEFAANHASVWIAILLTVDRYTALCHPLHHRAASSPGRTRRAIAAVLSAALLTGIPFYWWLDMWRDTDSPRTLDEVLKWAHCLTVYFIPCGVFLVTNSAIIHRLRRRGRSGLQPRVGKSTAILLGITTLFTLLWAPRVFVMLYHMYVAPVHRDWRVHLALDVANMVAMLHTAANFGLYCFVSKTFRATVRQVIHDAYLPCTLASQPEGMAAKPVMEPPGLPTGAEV
Summary of the method: (§1)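 HEK293 cells stably expressing human GPR142 (DMEM, 10% FBS, 800 ug/mL G418, 37 °C, 5% CO2), seeded 5000 cells/well and left 18 h to attach. Compounds added at 30 uM to 1 nM, 1 h incubation in HBSS (+Ca, +Mg), 0.1% BSA, 50 mM LiCl, 20 mM HEPES pH 7.2. IP-1 HTRF read-out: IP1-d2 then cryptate, 1 h at 25 °C, 665/620 nm ratio converted via IP-1 standard curve; EC50 by 4-parameter logistic fit.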

[2] = molecular target: T2, Probable G-protein coupled receptor 142 (Homo sapiens) (UniProt Q7Z601); experiment: Agonist activity at human GPR142 receptor expressed in HEK293 cells assessed as accumulation of inositol phosphate at 30 uM to 1 nM incubated for 1 hr followed by IP1-d2 addition by HTRF assay relative to control; type: functional, cell-based; summary of the method: as §1
T2 sequence (whole entry): T1 sequence (Q7Z601 whole entry)

[3] = Drug metabolism in mouse microsomes assessed as drug turnover at 20 uM measured after 30 mins by LCMS analysis; type: ADME, Microsome; details: read-out: Drug metabolism
Summary of the method: (§2)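 High-throughput microsomal stability: compound at 20 uM incubated with mouse, rat, dog or human liver microsomes at 37 °C; percent parent remaining measured after 30 min and reported as % turnover.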

[4] = Drug metabolism in rat microsomes assessed as drug turnover at 20 uM measured after 30 mins by LCMS analysis; type: ADME, Microsome; details: read-out: Drug metabolism; summary of the method: as §2
[5] = Drug metabolism in dog microsomes assessed as drug turnover at 20 uM measured after 30 mins by LCMS analysis; type: ADME, Canis lupus familiaris, Microsome; details: read-out: Drug metabolism; summary of the method: as §2
[6] = Drug metabolism in human microsomes assessed as drug turnover at 20 uM measured after 30 mins by LCMS analysis; type: ADME, Microsome; details: read-out: Drug metabolism; summary of the method: as §2
[7] = Clearance in rat at 1 mg/kg, iv or 10 mg/kg, po; type: ADME, organism-based; details: in vivo
[8] = Volume of distribution at steady state in rat at 1 mg/kg, iv or 10 mg/kg, po; type: ADME, organism-based; details: in vivo, read-out: Vdss
[9] = Oral bioavailability in rat at 10 mg/kg; type: ADME, organism-based; details: in vivo
[10] = Clearance in dog at 1 mg/kg, iv or 5 mg/kg, po; type: ADME, organism-based, Canis lupus familiaris; details: in vivo
[11] = Volume of distribution at steady state in dog at 1 mg/kg, iv or 5 mg/kg, po; type: ADME, organism-based, Canis lupus familiaris; details: in vivo, read-out: Vdss
[12] = Oral bioavailability in dog at 5 mg/kg; type: ADME, organism-based, Canis lupus familiaris; details: in vivo
[13] = molecular target: CYP3A4 (Homo sapiens, UniProt P08684); experiment: Inhibition of CYP3A4 (unknown origin) at 10 uM relative to control; type: ADME
Sequence of CYP3A4 (P08684 whole entry): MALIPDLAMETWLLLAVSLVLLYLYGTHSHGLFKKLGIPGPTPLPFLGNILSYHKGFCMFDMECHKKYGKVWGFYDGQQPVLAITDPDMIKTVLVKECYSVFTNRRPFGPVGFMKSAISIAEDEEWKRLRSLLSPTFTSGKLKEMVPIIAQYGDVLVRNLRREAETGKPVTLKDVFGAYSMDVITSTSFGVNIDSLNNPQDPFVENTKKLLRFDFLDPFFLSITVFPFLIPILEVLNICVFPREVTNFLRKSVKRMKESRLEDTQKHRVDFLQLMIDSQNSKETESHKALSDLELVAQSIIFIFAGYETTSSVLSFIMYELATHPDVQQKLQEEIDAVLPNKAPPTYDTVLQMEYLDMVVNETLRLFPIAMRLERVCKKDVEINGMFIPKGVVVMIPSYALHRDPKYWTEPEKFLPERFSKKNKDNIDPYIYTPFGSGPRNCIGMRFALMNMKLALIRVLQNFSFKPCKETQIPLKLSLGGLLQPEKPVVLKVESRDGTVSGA

[14] = molecular target: CYP2C9 (Homo sapiens, UniProt P11712); experiment: Inhibition of CYP2C9 (unknown origin) at 10 uM relative to control; type: ADME
Sequence of CYP2C9 (P11712 whole entry): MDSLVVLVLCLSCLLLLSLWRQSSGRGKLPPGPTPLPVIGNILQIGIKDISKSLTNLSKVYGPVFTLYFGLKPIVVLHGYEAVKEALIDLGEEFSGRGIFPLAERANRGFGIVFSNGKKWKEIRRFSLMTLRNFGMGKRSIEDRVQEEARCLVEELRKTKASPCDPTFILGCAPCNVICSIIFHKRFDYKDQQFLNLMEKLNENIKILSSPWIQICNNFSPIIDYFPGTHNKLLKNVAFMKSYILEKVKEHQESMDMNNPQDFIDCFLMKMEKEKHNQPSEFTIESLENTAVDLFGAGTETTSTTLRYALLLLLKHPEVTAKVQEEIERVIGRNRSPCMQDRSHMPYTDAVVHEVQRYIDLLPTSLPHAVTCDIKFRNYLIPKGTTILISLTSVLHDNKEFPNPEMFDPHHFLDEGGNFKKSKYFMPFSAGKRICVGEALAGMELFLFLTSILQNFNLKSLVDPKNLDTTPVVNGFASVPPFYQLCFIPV

[15] = molecular target: CYP2D6 (Homo sapiens, UniProt P10635); experiment: Inhibition of CYP2D6 (unknown origin) at 10 uM relative to control; type: ADME
Sequence of CYP2D6 (P10635 whole entry): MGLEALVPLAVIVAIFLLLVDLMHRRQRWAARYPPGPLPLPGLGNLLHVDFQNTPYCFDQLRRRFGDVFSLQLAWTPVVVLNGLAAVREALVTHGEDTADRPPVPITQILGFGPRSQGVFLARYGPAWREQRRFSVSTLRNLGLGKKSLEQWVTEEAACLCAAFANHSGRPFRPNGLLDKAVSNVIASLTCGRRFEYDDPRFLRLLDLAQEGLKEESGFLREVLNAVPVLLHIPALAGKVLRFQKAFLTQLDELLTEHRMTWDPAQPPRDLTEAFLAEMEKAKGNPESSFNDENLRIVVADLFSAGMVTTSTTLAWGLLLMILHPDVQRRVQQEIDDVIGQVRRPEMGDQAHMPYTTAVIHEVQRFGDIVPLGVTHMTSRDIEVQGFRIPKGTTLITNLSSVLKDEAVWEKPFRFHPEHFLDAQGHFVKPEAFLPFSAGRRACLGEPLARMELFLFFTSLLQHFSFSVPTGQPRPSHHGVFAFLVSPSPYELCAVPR

[16] = system: Mus musculus; experiment: Hypoglycemic activity in po dosed lean C57BL/6J mouse assessed as reduction in glucose level administered 30 mins prior to glucose challenge measured for 60 mins by IPGTT; type: functional, organism-based
Summary of the method: (§3)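 IPGTT in male C57BL/6 mice, lean or diet-induced obese; compound given orally 30 min before intraperitoneal glucose load; blood glucose followed over time. Mean ± SEM, n=5 per group, compared with vehicle (p<0.05, 0.01, 0.001).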

[17] = system: Mus musculus; experiment: Hypoglycemic activity in diet-induced obese C57BL/6J mouse assessed as reduction in glucose level at 15 mg/kg, po administered 30 mins prior to glucose challenge measured for 120 mins by IPGTT; type: functional, organism-based; summary of the method: as §3
[18] = system: Mus musculus; experiment: Hypoglycemic activity in diet-induced obese C57BL/6J mouse assessed as increase in plasma insulin secretion at 10 mg/kg, po administered 30 mins prior to glucose challenge measured after 15 mins by IPGTT; type: functional, organism-based; details: 15 mg/kg, in the assay text read “15 mg/kg” for “10 mg/kg”
Summary of the method: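 IPGTT in male diet-induced obese mice; compound given orally 30 min before intraperitoneal glucose; plasma insulin measured. Mean ± SEM, n=5 per group, versus vehicle.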

[19] = system: Mus musculus; experiment: Hypoglycemic activity in diet-induced obese C57BL/6J mouse assessed as reduction in glucose level at 15 mg/kg, po co-administered with 5 mg/kg DPP-4 inhibitor, sitagliptin 30 mins prior to glucose challenge measured after 120 mins by IPGTT; type: functional, organism-based; summary of the method: as §3
[20] = system: Mus musculus; experiment: Hypoglycemic activity in diet-induced obese C57BL/6J mouse assessed as increase in insulin secretion at 15 mg/kg, po co-administered with 5 mg/kg DPP-4 inhibitor, sitagliptin 30 mins prior to glucose challenge measured after 15 mins by IPGTT; type: functional, organism-based
[21] = Dissociation constant, pKa of compound; type: physicochemical
[22] = Fractional renal clearance in dog at 1 mg/kg, iv or 5 mg/kg, po; type: ADME, organism-based, Canis lupus familiaris; details: in vivo
[23] = system: Mus musculus; experiment: Hypoglycemic activity in lean C57BL/6J mouse assessed as reduction in glucose level at 0.01 mg/kg, po administered 30 mins prior to glucose challenge measured for 60 mins by IPGTT; type: functional; summary of the method: as §3
[24] = system: Mus musculus; experiment: Hypoglycemic activity in lean C57BL/6J mouse assessed as reduction in glucose level at 0.03 mg/kg, po administered 30 mins prior to glucose challenge measured for 60 mins by IPGTT; type: functional; summary of the method: as §3
[25] = system: Mus musculus; experiment: Hypoglycemic activity in lean C57BL/6J mouse assessed as reduction in glucose level at 0.1 mg/kg, po administered 30 mins prior to glucose challenge measured for 60 mins by IPGTT; type: functional; summary of the method: as §3
[26] = system: Mus musculus; experiment: Hypoglycemic activity in lean C57BL/6J mouse assessed as reduction in glucose level at 0.3 mg/kg, po administered 30 mins prior to glucose challenge measured for 60 mins by IPGTT; type: functional; summary of the method: as §3
[27] = system: Mus musculus; experiment: Hypoglycemic activity in lean C57BL/6J mouse assessed as reduction in glucose level at 1 mg/kg, po administered 30 mins prior to glucose challenge measured for 60 mins by IPGTT; type: functional; summary of the method: as §3
[28] = system: Mus musculus; experiment: Hypoglycemic activity in lean C57BL/6J mouse assessed as reduction in glucose level at 10 mg/kg, po administered 30 mins prior to glucose challenge measured for 60 mins by IPGTT; type: functional; summary of the method: as §3
[29] = Hypoglycemic activity in mouse pancreatic islets assessed as increase in glucose-dependent insulin secretion at 10 uM relative to control; type: functional, Pancreatic islet
Summary of the method: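 Isolated mouse pancreatic islets; glucose-dependent insulin secretion measured at 2.8 mM and 11.1 mM glucose with compound at 10 uM.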

[30] = Solubility of compound at pH 2 to 7.5; type: physicochemical; details: buffer
[31] = Permeability of compound; type: ADME; details: not told
[32] = Toxicity in rat assessed as NOAEL administered as repeated dose for 1 month; details: in vivo
[33] = Toxicity in dog assessed as NOAEL administered as repeated dose for 1 month; parameters: species or system Canis lupus familiaris; details: in vivo
[34] = molecular target: Cytochrome P450 3A4 (Homo sapiens, UniProt P08684); experiment: Induction of CYP3A4 (unknown origin) at 10 uM; type: ADME
Sequence of Cytochrome P450 3A4 (P08684 whole entry): as the sequence (P08684 whole entry) above

[35] = molecular target: Cytochrome P450 2C9 (Homo sapiens, UniProt P11712); experiment: Induction of CYP2C9 (unknown origin) at 10 uM; type: ADME
Sequence of Cytochrome P450 2C9 (P11712 whole entry): as the sequence (P11712 whole entry) above

[36] = molecular target: Cytochrome P450 2D6 (Homo sapiens, UniProt P10635); experiment: Induction of CYP2D6 (unknown origin) at 10 uM; type: ADME
Sequence of Cytochrome P450 2D6 (P10635 whole entry): as the sequence (P10635 whole entry) above

Work on `Cc1ncn(C)c1NC(=O)[C@H]1CCC[C@@H](N(C)C(=O)c2cccc(C(F)(F)F)c2)C1` yielded an EC50 [1] of 30 nM, an Emax [2] of 104% and a metabolised at 0.5 h, 20 µM [3] of 89%. It also gave a metabolised at 0.5 h, 20 µM [4] of 41%, a metabolised at 0.5 h, 20 µM [5] of 28% and a metabolised at 0.5 h, 20 µM [6] of 32%. The clearance [7] was 49.6 mL/min/kg, the Vd [8] was 1.3 L/kg and the bioavailability [9] was 28%. It also gave a clearance [10] of 17.6 mL/min/kg, a Vd [11] of 1.2 L/kg and a bioavailability [12] of 66%. For the same molecule, the inhibition at 10 µM [13] was 6.1%, the inhibition at 10 µM [14] was 14% and the inhibition at 10 µM [15] was 0%. For the same molecule, the Activity [16] was “Dose-dependent effect”, the Activity [17] was “Active” and the Activity [18] was “Active”. For the same molecule, the Activity [19] was “Active”, the Activity [20] was “Active” and the pKa [21] was 6.9. For the same molecule, the CL [22] was 20%, the inhibition in vivo at 0.01 mg/kg [23] was 9% and the inhibition in vivo at 0.03 mg/kg [24] was 11%. For the same molecule, the inhibition in vivo at 0.1 mg/kg [25] was 12%, the inhibition in vivo at 0.3 mg/kg [26] was 27% and the inhibition in vivo at 1 mg/kg [27] was 34%. The inhibition in vivo at 10 mg/kg [28] was 47% and the “fold change (FC)” value [29] was 1.4.

In the case of `Cc1ncn(C)c1-c1nnc([C@@H]2C[C@H](N(C)C(=O)c3cccc(C(F)(F)F)c3)CCO2)[nH]1`, the EC50 [1] is reported as 43 nM, the metabolised at 0.5 h, 20 µM [3] is reported as 22% and the metabolised at 0.5 h, 20 µM [4] is reported as 14%. It also gave a metabolised at 0.5 h, 20 µM [5] of 13%, a metabolised at 0.5 h, 20 µM [6] of 14% and a clearance [7] of 22.1 mL/min/kg. For the same molecule, the Vd [8] was 1.1 L/kg, the bioavailability [9] was 63% and the clearance [10] was 8.4 mL/min/kg. The Vd [11] was 1.3 L/kg, the bioavailability [12] was 78% and the inhibition at 10 µM [13] was 22%. It also gave an inhibition at 10 µM [14] of 11%, an inhibition at 10 µM [15] of 16% and a solubility [30] of over 2000 µg/mL. For the same molecule, the Papp [31] was 13.5 ×10⁻⁶ cm/s, the NOAEL at 1 month [32] was 200 mg/kg and the NOAEL at 1 month [33] was 180 mg/kg. The pKa [21] was 5.9, the CL [22] was under 5% and the Activity [34] was “Not Active”. The Activity [35] was “Not Active” and the Activity [36] was “Not Active”.

Source: ChEMBL document CHEMBL4627259, “Discovery of LY3325656: A GPR142 agonist suitable for clinical testing in human” (Bioorg Med Chem Lett, 2020)
